Shown are actives, neighbours in structure and some others; about 3.1% of the full set was active somewhere.
KCNK9 inh: inhibitors of human KCNK9 two-pore domain potassium channel. Q9NPC2. HEK293 KCNK9, FluxOR thallium flux fluorescence; hits give low values. B-score at 10 µM. actives 1.2% (n = 310,000);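 active = ratio B-score over 3 SD below the library mean, with starting fluorescence within 5 SD of its mean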;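 also: negative B-score means less thallium flux so channel inhibition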
KCNQ1 act: potentiators or activators of human KCNQ1 potassium channel | P51787 | CHO-K1 KCNQ1, thallium flux FluxOR fluorescence; hits give high values | B-score at 10 µM | actives 0.35% (n = 310,000) | AID 2648;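 active = fluorescence ratio B-score, a plate-corrected score, at least three library SD, with initial intensity B-score within 5 SD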
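assay system = CHO-K1 cells stably expressing KCNQ1 | medium = assay buffer, equal DMSO in all wells | timing = 37 °C overnight plating, 90-min dark dye load, 20-min compound pretreatment | measured by = kinetic FluxOR thallium fluorescence, 10-s 1-Hz baseline, 110-s post-stimulus read | measure = fluorescence change relative to baseline, converted to B score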
hERG protect: compounds protecting human hERG from proarrhythmic drug block | Q12809 | activation (rescue from dofetilide block), less the hit threshold, % at 10 µM | actives 0.51% (n = 310,000) | AID 1511 | CHO-hERG, FluxOR thallium flux, dofetilide IC70 present;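 active = activation above the mean of controls blocked by dofetilide plus 5 SD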;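 also: thallium influx through hERG after potassium depolarization seen as dye fluorescence rise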
KCNK3 inh: human KCNK3 channel inhibition, primary screen. O14649. CHO-KCNK3 thallium flux, FluxOR fluorescence; hits give low values. B-score at 10 µM. actives 0.84% (n = 340,000). AID 602410;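 active = B-score under library mean minus 4 SD, starting fluorescence ratio at most library mean plus 5 SD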;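 also: more negative B-score means stronger inhibition of thallium flux through KCNK3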
Target sequence (O14649 whole entry, looked up): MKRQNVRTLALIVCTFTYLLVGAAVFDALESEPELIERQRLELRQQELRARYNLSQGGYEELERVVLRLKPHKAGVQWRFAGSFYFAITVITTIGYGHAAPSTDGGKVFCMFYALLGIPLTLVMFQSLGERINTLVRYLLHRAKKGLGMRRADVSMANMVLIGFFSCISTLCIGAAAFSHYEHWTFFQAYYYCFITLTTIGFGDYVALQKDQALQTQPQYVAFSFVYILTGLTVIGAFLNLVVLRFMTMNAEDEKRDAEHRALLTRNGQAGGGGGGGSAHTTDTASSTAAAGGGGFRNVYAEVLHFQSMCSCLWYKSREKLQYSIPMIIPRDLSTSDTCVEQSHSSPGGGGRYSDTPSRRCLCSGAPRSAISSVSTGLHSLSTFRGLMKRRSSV
KCNQ1 inh: human KCNQ1 channel inhibition; CHO-K1 KCNQ1, FluxOR thallium flux fluorescence; hits give high values; B-score at 10 µM; actives 1.3% (n = 310,000); AID 2642;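 active = compounds whose thallium flux B-score, printed positive for inhibition, exceeds three library SD while starting fluorescence stays within three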;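 also: channel opened by potassium depolarization with thallium stimulus after 20 min compound exposure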
Each line names hits and unclear results; the compound was inactive in the other large screens.

Cc1cc(C)n(-c2nc3sc4c(c3c(=O)[nH]2)CCCC4)n1	KCNQ1 act 13 (no result: KCNK3 inh)
O=C(CCc1ccc(O)cc1)c1c(O)cc(O)cc1O	none
Cc1ccc(/C=C2/SC(=S)N(CCCC(=O)Nc3cc([N+](=O)[O-])ccc3O)C2=O)cc1	KCNQ1 inh 7
CC1(C)C(c2ccccc2)=NC(c2ccccc2)N1O (stereo unspecified)	none
Cc1ccc(-n2c(-c3ccco3)n[nH]c2=S)cc1	none
Cn1nc(-c2ccccc2)c(-c2nc(-c3cccc(C(F)(F)F)c3)no2)c1Cl	none
CNC(=S)N1CCc2cc(OC)c(OC)cc2C1COc1ccc(F)cc1 (stereo unspecified)	none
O=C(O)c1ccc2c(c1)C(=O)N(c1cc([N+](=O)[O-])ccn1)C2=O	hERG protect 5.2
CCN(C[C@H]1N[C@@](CC)(C(=O)OC)[C@H]2C(=O)N(C)C(=O)[C@@H]12)C(=O)c1ccccc1	none (no result: KCNK9 inh, KCNQ1 act, hERG protect, KCNQ1 inh)
COCCN(Cc1cc2cc3c(cc2nc1Cl)OCO3)C(=O)c1ccc(C)cc1	KCNQ1 act 29
CCC(C)C(=O)Nc1ccc(S(=O)(=O)N2CCCC2)cc1 (stereo unspecified)	none
c1ccc(-c2nc(NCCCn3ccnc3)c3oc4ccccc4c3n2)cc1	none
CSc1nnc(C)c(/C=C/Nc2ccc(F)cc2)n1	none
Cc1ccc(/C=N/n2c(-c3cccs3)n[nH]c2=S)cc1	none
CCc1nnc(NC(=O)c2cccc(S(=O)(=O)N3CCN(c4ccccc4)CC3)c2)s1	hERG protect 5.5
Cc1csc2c(N(C)CCO)ncnc12	none
O=C(CN1CCCN(S(=O)(=O)c2ccc(Br)s2)CC1)Nc1ccc(Cl)cc1	KCNK3 inh -9.3
CN1CCN(CCCNC(=O)c2ccc(/C=C3\Sc4ccccc4N(Cc4ccccc4F)C3=O)cc2)CC1	none
CN(Cc1ccccc1)C1CCN(Cc2ccccc2[N+](=O)[O-])CC1	hERG protect 9.8
COc1ccc(OC)c(CCNC(=O)Cn2sc3nc(C)cc(C)c3c2=O)c1	KCNQ1 inh 6 (no result: KCNK3 inh)
O=C(NNC(=S)NC(=O)c1ccco1)c1ccc(F)cc1	none
Oc1c(CN2CCOCC2)cc(-c2ccccc2)cc1CN1CCOCC1	hERG protect 35.0
CC(C)NS(=O)(=O)c1ccc(NC(=O)C(C)OC(=O)C2CCC2)cc1 (stereo unspecified)	none (no result: KCNK9 inh, KCNQ1 act, hERG protect, KCNQ1 inh)
CCn1c(C)nc2cc(-c3nnc(-c4c(-c5ccccc5)noc4C)o3)ccc21	hERG protect 34
COc1ccc(/C=N/Nc2nc(Nc3ccccc3)nc(N3CCCCC3)n2)cc1OC	KCNQ1 inh 7
CCCCCCc1cc2cc(S(=O)(=O)c3ccc(Cl)cc3)c(=O)oc2cc1O	KCNQ1 inh 11
CCOc1ccc(N=C2SC(C(=O)Nc3ccccc3C#N)C(N)=C2C(=O)Nc2ccc(Cl)cc2)cc1 (stereo unspecified)	none
Nn1c(COc2ccccc2F)nnc1SCC(=O)NC1CCS(=O)(=O)C1 (stereo unspecified)	none
COC(=O)c1ccc(-c2sc3nc(N4CCOCC4)c4c(c3c2N)CCCC4)o1	KCNK9 inh -9.2, KCNQ1 inh 6 (no result: KCNK3 inh)
C/C(=N\OCC(=O)Nc1ccc(OC(F)(F)F)cc1)c1ccc2c(c1)OCCO2	KCNQ1 act 10
Cc1ccc(OCC(=O)N2N=C(C(F)(F)F)CC2(O)C(C)(C)C)cc1C (stereo unspecified)	KCNQ1 inh 7
Cc1ccc(C)c(OCCC(=O)OCC(=O)Nc2cc(S(=O)(=O)N3CCCCC3)ccc2C)c1	KCNK3 inh -10.2 (no result: KCNK9 inh, KCNQ1 act, hERG protect, KCNQ1 inh)
CS(=O)(=O)c1ccc(-n2nnc3ccccc32)c([N+](=O)[O-])c1	none
CC(C)N1CCc2c(sc(NC(=O)c3ccc4ccccc4c3)c2C(N)=O)C1	KCNK9 inh -7.9
O=C(O)c1ccccc1SCCS(=O)(=O)c1ccc(Cl)cc1Cl	none
Cc1sc(-c2ccccn2)nc1OC(=O)c1cccc(Cl)c1Cl	hERG protect 5.8
Cc1ccc(C(=O)NCCc2nnc3c(C(F)(F)F)cc(Cl)cn23)o1	none
Cc1ccc(S(=O)(=O)N2CCN(C(=O)c3ccc(Br)o3)CC2)c(C)c1	KCNQ1 act 11
Cc1cccc(N2C(=O)CS/C2=N\NC(=O)c2ccc(Br)cc2)c1C	hERG protect 5.6
CCC1C(=O)CC(c2ccc([N+](=O)[O-])cc2)NC1c1ccc([N+](=O)[O-])cc1 (stereo unspecified)	KCNQ1 inh 8
COc1cccc(N2CC(NS(=O)(=O)c3ccc4ccccc4c3)CC2=O)c1 (stereo unspecified)	none
COc1cc2c(oc(=O)c3cc(C)cc(OC)c32)c2c(C3OC(C)C(O)C(C)(O)C3O)ccc(O)c12 (stereo unspecified)	none (no result: KCNK9 inh, KCNQ1 act, hERG protect, KCNQ1 inh)
Cc1cccc(CN2C(=O)/C(=C\c3ccc(C(=O)NCCN4CCOCC4)cc3)Sc3ccccc32)c1	KCNQ1 inh 8
Cc1cccc2c(-c3ccccc3)cc(=O)[nH]c12	none
CCN(C(=O)COc1ccc(N(C)S(=O)(=O)c2ccc(NC(C)=O)cc2)cc1)C1CCCCC1	KCNK3 inh -8.74 (no result: KCNK9 inh, KCNQ1 act, hERG protect, KCNQ1 inh)
COc1cc(C2c3cc4c(cc3C(OC3OC5COC(c6cccs6)OC5C(O)C3O)C3COC(=O)C23)OCO4)cc(OC)c1O (stereo unspecified)	KCNQ1 inh 8
CCCn1c(SCN2C(=O)c3ccccc3C2=O)nc2cc(Cl)ccc2c1=O	KCNQ1 act 31, hERG protect 10.7
COc1ccc(NC(=O)COc2ccc(N(C)S(=O)(=O)c3ccc(Cl)cc3)cc2)cc1OC	KCNQ1 inh 10
CSc1nc2c(c(=O)[nH]1)C(c1ccc(Cl)cc1)CC(=O)N2 (stereo unspecified)	none
COC(=O)C1=C(COc2ccc(F)cc2)NC(=O)NC1c1ccc(C)cc1C (stereo unspecified)	hERG protect 7.4
Cc1ccc2c(c1)sc1nc(=O)ccn12	hERG protect 6.7
CCC(C(=O)Nc1cc(F)ccc1F)n1nc(C)c2c(C)n(-c3ccc(C)cc3)nc2c1=O (stereo unspecified)	none
CN1CCN(c2nc(-c3cccs3)cc(C(F)(F)F)n2)CC1	KCNQ1 act 10
CCOC(=O)CC(=O)CSc1ncnc2c1nnn2-c1ccc(OC)cc1	hERG protect 7.0
C=CCn1c(SCc2csc(C)n2)nc2sc3c(c2c1=O)CCCCC3	none
C/C(=N\NC(=O)c1ccc(O)cc1)c1ccc2c(c1)Nc1ccccc1S2	KCNQ1 inh 6
Cc1sc2ncnc(NCC(O)c3ccccc3)c2c1C (stereo unspecified)	none
O=C1C2C3c4ccccc4C(c4ccccc43)C2c2nc3ccccc3n21 (stereo unspecified)	KCNK9 inh -7.7
CCOC(=O)N1CCN(C(=O)Cn2nc(C)n3nc(-c4ccccc4)cc3c2=O)CC1	none
Cc1ccc(NC(=O)CC(N)=S)cc1	none
COc1cccc(-c2cc(C(F)(F)F)nc(N3CCC(C)CC3)n2)c1	hERG protect 5.1
Cc1cc(OCc2cc(C(=O)N3CCN(CC4CC4)CC3)no2)cc(C)c1Cl	none
Cc1nn(C)cc1CN(C)Cc1c(C(=O)N(C)Cc2ccccc2)nc2ccccn12	hERG protect 6.5
Cc1cccc(N=NC(=S)NNc2cccc(C)c2)c1	none (no result: KCNK9 inh, KCNQ1 act, hERG protect, KCNQ1 inh)
Cc1ccc(CNC(=O)Cn2ccc3cc(S(=O)(=O)N4CCCCCC4)ccc32)cc1	none
